Laboratory results taken from ChEMBL document CHEMBL1133750, “X-Ray structure of cytotoxic trans-[PtCl(2)(dimethylamine)(isopropylamine)]: interstrand cross-link efficiency, DNA sequence specificity, and inhibition of the B-Z transition” (J Med Chem, 2000).

What was measured:
[1] = Ratio of the amount of platinum bound per nucleotide to ri (0.15)
How it was run: (§1)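 Linear pBR322 DNA (20 μg/mL) in 10 mM NaClO₄ incubated at 37 °C with Pt compound at input Pt/nucleotide ratio ri of 0.01–0.20; 24 h for the rb/ri series, aliquots at various times for kinetics. Unbound drug removed by ethanol/0.3 M sodium acetate (pH 4.8) precipitation of DNA; Pt bound per nucleotide (rb) measured by TXRF; rb/ri given as percent; mean ± SD.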

[2] = Ratio of the amount of platinum bound per nucleotide to ri (0.20); how it was run: as §1
[3] = Ratio of the amount of platinum bound per nucleotide to ri (0.10); how it was run: as §1
[4] = Ratio of the amount of platinum bound per nucleotide to ri (0.01); how it was run: as §1
[5] = Ratio of the amount of platinum bound per nucleotide to ri (0.05); how it was run: as §1

Ratio [1] [%] | Ratio [2] [%] | Ratio [3] [%] | Ratio [4] [%] | Ratio [5] [%] | Substance
80 | 75 | 90 | 97 | 95 | CISPLATIN
70 | 68 | 76 | 85 | 82 | Trans-[PtCl2(dimethylamine)isopropylamine)] (tdmaipa)
